The list is not random: actives were taken first. Their share in the collection is about 2%.
CaV13 ICDI inh – Primary screen for inhibitors of IQ motif and Ca2+-dependent inactivation inhibitor domain binding in CACNA1D, Förster resonance energy transfer in living cells, …; HEK cells, CFP/YFP FRET ICDI-IQ, plate reader, 10 min; percent FRET-ratio fall versus neutral wells; inhibition, % at 12.3 µM; 0.098% of 340,000 active;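 active means mean replicate inhibition of at least 30% and at least 1% of replicates passing that level; inconclusive means only one of the two criteria is met; inactive means neither criterion is met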;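 further: 0% = median of the neutral control wells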
FN deposit inh – fibronectin deposition inhibition. AID 743247. inhibition, % at 12.6 µM. AH1F fibroblasts, Alexa488-fibronectin deposition fluorescence, overnight. 0.086% of 350,000 active;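 active means mean inhibition across replicates of 30% or more, regardless of how many single replicates reach that level; inconclusive means mean under 30% yet at least half of replicates reach 30%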;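 further: positive control wells lacked labelled fibronectin entirely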
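material = AH1F fibroblast monolayer depositing Alexa488-labelled fibronectin into matrix | amount = 10000 AH1F cells/well | buffer or medium = DMEM plus 2% serum, read in PBS | incubation = 1 h cell adhesion before compound, then overnight fibronectin incubation | detection = fluorescence at 485 nm excitation, 525 nm emission | evaluation = percent inhibition as loss of matrix-bound fibronectin fluorescence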
Casp6 inh – caspase-6 (human) enzyme inhibition. 0.53% of 350,000 active. inhibition, % at 12.5 µM. AID 686996. purified caspase-6, Z-VEID-R110 cleavage fluorescence. P55212;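 active means mean inhibition across replicates at least about 35%, with every replicate also reaching that limit, limit read from the data; inconclusive means only one of the two criteria met; inactive means neither criterion met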;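 further: 0% = median of neutral control wells and 100% = no fluorescence left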
Target sequence (P55212 24-179 limits assumed): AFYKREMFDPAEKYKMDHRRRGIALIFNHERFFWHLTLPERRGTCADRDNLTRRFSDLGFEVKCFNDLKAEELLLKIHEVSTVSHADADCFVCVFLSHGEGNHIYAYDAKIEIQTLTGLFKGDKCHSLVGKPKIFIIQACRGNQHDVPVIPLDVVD
Target sequence (P55212 194-293 limits assumed): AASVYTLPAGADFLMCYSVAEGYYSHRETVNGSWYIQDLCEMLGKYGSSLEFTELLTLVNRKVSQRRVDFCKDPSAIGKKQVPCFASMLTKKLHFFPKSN
XiGFP reactiv – X-chromosome reactivation activator; XiGFP mouse fibroblasts, % GFP-positive cells imaging, 3 d; cells co-treated with 5-aza-dC sensitizer; scaled so ellipticine positive control = 100%; activation, % at 7.58 µM; 0.055% of 360,000 active;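 active means mean normalized replicate activation at least 10% and every replicate at or above 10%; inconclusive means only one of the two criteria met; inactive means mean below 10% and not all replicates reach 10%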;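 further: 0% = median of on-plate neutral control wells and 100% = ellipticine 6 µM median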
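Material: XiGFP fibroblasts, SV40-immortalized; Buffer or medium: DMEM containing 5-aza-dC; Compound dosing: single point; Times: 3 days compound exposure.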
DENV2 CPE – DENV2-induced cell death inhibition; DENV2-infected cells, cytopathic effect rescue, plate reader; CPE inhibition, % at 9.99 µM; 1.7% of 350,000 active; AID 651640; in the data active means CPE inhibition above about 20%, passing the limit was not always enough; inconclusive means no clear call, values can overlap the other calls; tested in BHK-21 cells;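 further: 0% = median of neutral control wells and 100% = median of positive control wells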
* marks the source's active call; other numbers are inactive results; ? = inconclusive; · = no result shown.

SMILES	CaV13 ICDI inh	FN deposit inh	Casp6 inh	XiGFP reactiv	DENV2 CPE
CCCC(=O)N1C[C@H]2[C@@H](c3ccccc31)[C@@H](CO)N2C(=O)Nc1ccc(F)cc1	·	-5	-3	0	28*
C[C@@H]1CN([C@@H](C)CO)S(=O)(=O)c2ccc(-c3ccc(F)cc3)cc2O[C@@H]1CN(C)C(=O)c1ccccc1F	·	-13	-4	0	13
O=C1c2ccccc2C(=O)c2[nH]cnc21	-5	1	12	1	-1
COC(=O)/C(=C\Nc1ccc(Oc2ccccc2OC(C)C)nc1)NC(=O)c1ccccc1	·	·	-1	·	-7
COc1ccccc1CN1CC2(C1)[C@@H](c1ccccc1)[C@@H](CO)N2Cc1ccccc1	·	·	·	0	·
O=C(NC[C@@H]1CC[C@@H]2[C@@H](CN2Cc2ccc(Oc3ccccc3)cc2)O1)C1CCOCC1	·	·	-1	·	-5
Cc1cc(-c2cc(NC(=O)Cc3c(C)[nH]c4ccccc34)ccc2N(C)c2cccnc2)ccc1F	·	-14	-4	0	5
CO[C@H]1CN(C)C(=O)c2ccc(NC(=O)c3ccccc3)cc2OC[C@H](C)N(C(=O)CN(C)C)C[C@H]1C	·	22	1	0	29*
COc1ccc(-c2sc3ccccc3c2/C=C/c2ccncc2)cc1	-6	3	-4	0	20*
C[C@@H]1CCCCO[C@@H](CN(C)Cc2ccc(C(=O)O)cc2)[C@H](C)CN([C@@H](C)CO)C(=O)c2cc(NC(=O)CCCN(C)C)ccc2O1	·	·	-1	0	38*
COc1ccc(O)c(/C=N/NC(=O)CN2CCS(=O)(=O)CC2)c1	-3	1	32	0	54*
C/C=C/c1ccc2c(c1)O[C@@H](CN(C)C(=O)C1CCCCC1)[C@@H](C)CN([C@@H](C)CO)S2(=O)=O	·	·	·	-1	·
COc1ccc(CCNC(=O)COc2ccc([N+](=O)[O-])cc2)cc1	-7	3	4	0	-2
O=S(=O)(NC[C@@H]1CC[C@H]2[C@H](CN2Cc2cccc(-c3ccccn3)c2)O1)c1ccccc1	·	·	2	·	6
C[C@H](CO)N1C[C@H](C)[C@@H](CN(C)C(=O)Nc2ccc3c(c2)OCO3)Oc2ccc(NC(=O)CCCN(C)C)cc2C1=O	·	-19	-2	0	0
COc1ccc(Nc2nc(N3CCCC3)nc(N3CCOCC3)n2)cc1	-5	-1	2	0	1
C[C@@H]1CN([C@@H](C)CO)C(=O)c2cc(NS(C)(=O)=O)ccc2O[C@@H](C)CCCCO[C@@H]1CN(C)S(=O)(=O)c1ccc(Cl)cc1	·	·	-1	0	20*
Cc1noc(C)c1S(=O)(=O)Nc1ccc2c(c1)C(=O)N([C@@H](C)CO)C[C@H](C)[C@@H](CN(C)C(=O)NC(C)C)OCCCC[C@@H](C)O2	·	5	0	0	1
CO[C@@H]1CN(C)C(=O)c2cc(NC(=O)C3CC3)ccc2OC[C@H](C)N(Cc2cccnc2)C[C@H]1C	·	-10	1	0	5
O=C(Nc1cccc(F)c1)N1CC(=O)N2[C@H](CO)[C@@H](c3ccc(C#CC4CC4)cc3)[C@@H]2C1	·	·	0	1	1
COc1ccc(NC(=O)N(C)C[C@@H]2Oc3c(NC(=O)Nc4ccc(F)cc4)cccc3C(=O)N([C@@H](C)CO)C[C@H]2C)cc1	·	·	1	0	34*
C[C@@H]1CN([C@@H](C)CO)C(=O)c2cc(NC(=O)Cn3cnnn3)ccc2O[C@@H]1CN(C)C(=O)Nc1ccc(F)cc1	·	2	0	0	0
Cc1ccc2[nH]c(=O)c(C3C(C#N)=C(N)Oc4c3ccc3cccnc43)cc2c1 (stereo not drawn)	-4	3	·	·	·
O=C(Cc1ccccc1)N1CC2(C1)[C@@H](c1ccccc1)[C@@H](CO)N2S(=O)(=O)Cc1ccccc1	·	·	·	0	35*
C[C@H](CO)N1C[C@H](C)[C@H](CN(C)Cc2ccc(C(=O)Nc3ccccc3N)cc2)Oc2ccc(NS(=O)(=O)c3cccs3)cc2CC1=O	·	·	0	0	-11
SMILES	CaV13 ICDI inh	FN deposit inh	Casp6 inh	XiGFP reactiv	DENV2 CPE
CC(C)[C@H]1COCc2cn(nn2)CC[C@@H](Cc2ccc(Cl)cc2)C(=O)N1	·	3	·	0	·
CC1CCOC(c2coc3ccccc3c2=O)O1 (stereo not drawn)	-4	0	-3	0	33*
COc1ccc(S(=O)(=O)Nc2ccc3c(c2)[C@@H]2C[C@@H](CC(=O)O)O[C@@H](CO)[C@@H]2O3)cc1	·	-5	9	0	-2
CC(C)C(C)NC(=O)CSc1ccc(S(=O)(=O)N2CCOCC2)cn1 (stereo not drawn)	-2	4	-2	0	4
O=C(O)CN1C(=O)/C(=C\c2cc(Br)ccc2OCc2ccccc2F)SC1=S	-4	-10	38*	0	2
CN1c2ccc(-c3ccccc3F)cc2[C@H]2[C@H](CCN2S(=O)(=O)c2ccccc2)[C@@H]1CO	·	-2	1	0	21*
COc1ccc(S(=O)(=O)N(C)C[C@@H]2Oc3ccc(NC(=O)Nc4ccc5c(c4)OCO5)cc3CC(=O)N([C@@H](C)CO)C[C@H]2C)cc1	·	·	1	0	31*
COc1ccc(CN2CC3(CCN(S(=O)(=O)c4ccc(C)cc4)CC3)c3c([nH]c4cc(OC)ccc34)[C@@H]2CO)cc1	·	·	·	1	·
C[C@H]1CN([C@@H](C)CO)C(=O)c2cc(C#CC3CCCCC3)cnc2O[C@H]1CN(C)C(=O)Cc1ccccn1	·	2	-1	0	3
O=c1oc2cc(O)ccc2cc1-c1nc2c(s1)CCc1ccccc1-2	-11	-12	·	95*	·
CSc1ccccc1OCc1cc(C(=O)N2CCc3[nH]cnc3C2c2ccccn2)no1 (stereo not drawn)	-5	-1	6	0	50*
COc1ccc(-c2ccc([C@@H]3[C@@H](CO)N(C(=O)NC4CCCC4)[C@H]3C#N)cc2)cc1	·	-4	0	0	22*
NC(=O)N/N=C/c1ccc(-c2ccc([N+](=O)[O-])cc2)o1	-47	-2	0	0	2
N#C[C@@H]1[C@@H](c2ccccc2C2=CCCCC2)[C@@H](CO)N1S(=O)(=O)c1ccccc1	·	-5	0	0	21*
O=C(CSc1ccsc1[N+](=O)[O-])Nc1cccc(F)c1	-5	-10	41*	0	-2
COCC(=O)Nc1ccc2c(c1)OC[C@@H](C)N(C(=O)c1ccccc1F)C[C@@H](C)[C@@H](OC)CN(C)C2=O	·	-5	1	0	-6
C=CCN1C(=O)/C(=C/c2ccc(OCC(=O)O)cc2)S/C1=N/c1nccs1	-3	1	38*	1	2

Bioassay records as filed in PubChem.
